Assay results: ChEMBL document CHEMBL1140335, “"Reversine" and its 2-substituted adenine derivatives as potent and selective A3 adenosine receptor antagonists” (J Med Chem, 2005)

Legend:
[1] = biological target: T1, Adenosine receptor A1 (Homo sapiens, UniProt P30542); assay type: cell-based, CHO
T1 sequence (P30542 whole entry): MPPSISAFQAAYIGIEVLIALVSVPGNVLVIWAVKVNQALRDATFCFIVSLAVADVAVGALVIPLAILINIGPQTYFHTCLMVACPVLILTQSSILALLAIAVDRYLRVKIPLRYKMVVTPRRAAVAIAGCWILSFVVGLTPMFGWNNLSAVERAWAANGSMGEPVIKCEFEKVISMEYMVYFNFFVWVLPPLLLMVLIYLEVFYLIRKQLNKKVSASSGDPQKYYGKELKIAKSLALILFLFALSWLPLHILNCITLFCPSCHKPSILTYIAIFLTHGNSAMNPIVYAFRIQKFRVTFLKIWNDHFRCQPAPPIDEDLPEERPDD

[2] = biological target: T2, Adenosine receptor A2a (Homo sapiens, UniProt P29274); assay type: cell-based, CHO
[3] = biological target: T3, Adenosine receptor A3 (Homo sapiens, UniProt P0DMS8); assay: biochemical; assay type: cell-based, CHO
T3 sequence (P0DMS8 whole entry): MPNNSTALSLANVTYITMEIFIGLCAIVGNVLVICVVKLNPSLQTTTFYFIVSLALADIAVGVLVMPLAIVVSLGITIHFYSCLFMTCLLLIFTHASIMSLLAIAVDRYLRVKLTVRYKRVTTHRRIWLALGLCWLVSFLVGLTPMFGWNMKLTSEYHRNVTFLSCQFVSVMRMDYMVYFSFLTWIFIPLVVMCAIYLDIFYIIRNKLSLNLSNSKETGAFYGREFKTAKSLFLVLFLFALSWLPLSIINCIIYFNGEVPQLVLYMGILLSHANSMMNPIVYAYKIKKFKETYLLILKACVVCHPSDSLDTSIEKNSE

[4] = biological target: T1, Adenosine receptor A1; assay: Binding affinity for human adenosine A1 receptor
Outline: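 Membranes from CHO cells stably expressing human A1 receptor (20 μg protein) were incubated with 0.5 nM [3H]DPCPX in 50 mM Tris-HCl, pH 7.4, for 60 min at 25°C. Nonspecific binding was defined with 10 μM NECA. Bound label was collected by GF/B filtration and counted by scintillation.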

[5] = biological target: T4, Adenosine receptor A1 (Homo sapiens) (UniProt P30542); assay: (§1) Percent inhibition of [3H]DPCPX binding to human adenosine A1 receptor expressed in CHO cells at 10 uM; assay type: cell-based
T4 sequence (whole entry): T1 sequence (P30542 whole entry)
Outline: (§2)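 Test ligand at a single 10 μM was run against 0.5 nM [3H]DPCPX on membranes (20 μg protein) from CHO cells stably expressing human A1 receptor, in 50 mM Tris-HCl, pH 7.4, for 60 min at 25°C. Nonspecific binding was defined with 10 μM NECA. Filtration was on GF/B, with scintillation counting. Results are percent displacement of radioligand.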

[6] = biological target: T2, Adenosine receptor A2a; assay: Percent inhibition of [3H]-ZM241385 binding to human adenosine A2A receptor expressed in CHO cells at 10 uM
[7] = biological target: T1, Adenosine receptor A1; assay: as §1; assay type: cell-based
Outline: as §2

[8] = biological target: T2, Adenosine receptor A2a; assay: Percent inhibition of […] binding to human adenosine A2A receptor expressed in CHO cells at 10 uM; assay type: cell-based
[9] = biological target: T1, Adenosine receptor A1; assay: Percent inhibition of [3H]-DPCPX binding to human adenosine A1 receptor expressed in CHO cells at 10 uM; assay type: cell-based
Outline: as §2

T2 sequence (P29274 whole entry): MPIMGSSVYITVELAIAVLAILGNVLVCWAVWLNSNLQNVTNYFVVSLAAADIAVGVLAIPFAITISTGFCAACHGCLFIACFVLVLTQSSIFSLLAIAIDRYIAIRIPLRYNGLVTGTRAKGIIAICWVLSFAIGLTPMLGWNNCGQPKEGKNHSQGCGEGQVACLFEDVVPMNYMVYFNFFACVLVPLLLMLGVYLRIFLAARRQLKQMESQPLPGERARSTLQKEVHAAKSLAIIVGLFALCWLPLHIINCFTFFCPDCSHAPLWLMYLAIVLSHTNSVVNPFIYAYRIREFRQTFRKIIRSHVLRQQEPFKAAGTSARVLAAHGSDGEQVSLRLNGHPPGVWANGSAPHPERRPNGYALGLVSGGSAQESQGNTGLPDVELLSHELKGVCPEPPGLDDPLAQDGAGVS

SMILES	Ki [3] [µM]	inhibition [5] [%]	inhibition [6] [%]	other results
c1ccc(Nc2nc(NC3CCCCCC3)c3[nH]cnc3n2)cc1	0.042	–	–	Ki [1]: 1.72 µM; Ki [2]: 4.12 µM
c1ccc2cc(Nc3nc(NC4CCCCC4)c4[nH]cnc4n3)ccc2c1	2.42	–	–	–
CC(C)N(C)c1nc2c(NC3CC4CC3CC4O)ncnc2n1C (configuration not stated)	–	–	–	Ki [4]: 0.0017 µM
c1nc2nc(Nc3ccc(N4CCOCC4)cc3)nc(NC3CC3)c2[nH]1	1.87	22	25	–
c1ccc(CCNc2nc(NC3CCCCC3)c3[nH]cnc3n2)cc1	1.46	–	–	Ki [7]: 3.17 µM; inhibition [8]: 46%
Cn1cnc2c(NC3CCCCCC3)nc(Nc3ccccc3)nc21	0.96	–	–	Ki [1]: 1.94 µM; Ki [2]: 2.95 µM
c1nc2nc(Nc3ccc(N4CCOCC4)cc3)[nH]c(NC3CCCC3)c-2n1	1.39	22	20	–
c1nc2nc(Nc3ccc(N4CCOCC4)cc3)[nH]c(NC3CCCCCCC3)c-2n1	2.77	0	17	–
c1nc2nc(Nc3ccc(N4CCOCC4)cc3)nc(NC3CCCCC3)c2[nH]1 [REVERSINE]	0.66	–	–	Ki [1]: > 10 µM; Ki [2]: > 10 µM
CN(C)c1ccc(Nc2nc(NC3CCCCC3)c3[nH]cnc3n2)cc1	0.07	–	–	Ki [1]: 3.9 µM; Ki [2]: 6.1 µM
Cn1cnc2c(NC3CCCCC3)nc(Nc3ccccc3)nc21	0.07	–	–	Ki [1]: 1.88 µM; Ki [2]: 1.2 µM
c1ccc(CNc2nc(NC3CCCCC3)c3[nH]cnc3n2)cc1	0.92	42	34	–
c1nc2nc(Nc3ccc(N4CCOCC4)cc3)nc(NC3CC4CCC3C4)c2[nH]1 (configuration not stated)	0.122	–	–	–
c1nc2c(NC3CCCCC3)nc(Nc3ccc(N4CCCCC4)cc3)nc2[nH]1	1.57	16	–	inhibition [8]: 50%
c1ccc(Oc2nc(NC3CC4CCC3C4)c3nc[nH]c3n2)cc1 (configuration not stated)	0.074	–	25	Ki [1]: 1.47 µM
CCNc1[nH]c(Nc2ccc(N3CCOCC3)cc2)nc2ncnc1-2	1.53	23	16	–
c1ccc(Nc2nc3ncnc-3c(NC3CCCCCCC3)[nH]2)cc1	0.34	–	–	Ki [9]: 4.47 µM
c1ccc(Nc2nc3ncnc-3c(NC3CCCCC3)[nH]2)cc1	0.051	–	–	Ki [7]: 2.73 µM; Ki [2]: 1.7 µM
c1ccc(-c2ccc(Nc3nc4ncnc-4c(NC4CCCCC4)[nH]3)cc2)cc1	5.4	14	22	–
c1ccc2cc(Nc3nc4ncnc-4c(NC4CCCCC4)[nH]3)ccc2c1	–	39	52	–
c1ccc(Sc2nc3ncnc-3c(NC3CCCCC3)[nH]2)cc1	0.134	–	–	–
c1nc2nc(Nc3ccc(N4CCOCC4)cc3)[nH]c(NC3CCCCCC3)c-2n1	0.42	6	38	–
CCNc1nc(NC2CCCCC2)c2[nH]cnc2n1	1.12	51	42	–
c1nc2nc(Nc3ccc(N4CCOCC4)cc3)[nH]c(NC3CCC3)c-2n1	1.81	29	18	–
